Source: PubChem BioAssay (The Scripps Research Institute Molecular Screening Center)
TAAR1 ag – agonists of human TAAR1. CHO RD-HGA16 TAAR1, Fluo-8 calcium fluorescence; vehicle wells 0%, saturating PEA agonist 100%. activation, % at 3 µM. AID 624467. Q96RJ0. actives 0.99% (n = 360,000);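 active means activation above the mean activation of all test compounds in the run plus 3 SD, cut at about 38% in these data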
Target sequence (Q96RJ0 whole entry, looked up): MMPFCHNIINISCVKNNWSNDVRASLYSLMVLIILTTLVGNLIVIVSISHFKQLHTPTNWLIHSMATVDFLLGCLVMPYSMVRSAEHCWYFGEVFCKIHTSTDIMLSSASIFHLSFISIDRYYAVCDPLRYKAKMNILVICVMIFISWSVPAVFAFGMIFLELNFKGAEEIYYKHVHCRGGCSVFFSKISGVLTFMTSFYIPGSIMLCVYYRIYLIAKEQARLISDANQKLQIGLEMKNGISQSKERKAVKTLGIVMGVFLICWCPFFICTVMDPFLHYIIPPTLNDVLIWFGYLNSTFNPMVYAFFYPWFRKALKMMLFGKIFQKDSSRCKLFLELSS
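test system = CHO RD-HGA16 cells carrying human TAAR1 plus Gα16 | schedule = 17-24 h seeding, 75 min 37 °C dye, 30 min RT | compound dosing = 3 µM single concentration | control set = DMSO and PEA EC100 | replicates = n 1 | signal = Fluo-8 fluorescence, 5 s baseline then 140 s kinetic read | measure = percent activation vs PEA EC100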
OX1R antag-1 – human HCRTR1 antagonism. CHO/OX1R cells, Fluo-8 calcium fluorescence, orexin A. inhibition, % at 5 µM. actives 0.43% (n = 330,000). AID 434989;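 active means inhibition above its plate's threshold, mean inhibition of all tested compounds on the plate plus 3 SD, cut at about 37% in these data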
Target sequence (O43613 whole entry, looked up): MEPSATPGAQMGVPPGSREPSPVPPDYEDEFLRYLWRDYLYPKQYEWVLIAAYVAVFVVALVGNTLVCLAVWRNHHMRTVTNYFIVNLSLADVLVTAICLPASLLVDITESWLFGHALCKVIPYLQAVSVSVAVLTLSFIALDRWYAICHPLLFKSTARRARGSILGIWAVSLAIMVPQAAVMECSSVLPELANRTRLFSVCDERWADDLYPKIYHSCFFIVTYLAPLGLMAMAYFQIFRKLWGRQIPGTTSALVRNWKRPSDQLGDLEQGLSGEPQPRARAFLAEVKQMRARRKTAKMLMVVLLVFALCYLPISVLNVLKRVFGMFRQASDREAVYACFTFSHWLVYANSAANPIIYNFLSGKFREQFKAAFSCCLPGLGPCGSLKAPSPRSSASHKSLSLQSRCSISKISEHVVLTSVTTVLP
TAAR1 antagonist – human TAAR1 antagonism; Q96RJ0; CHO RD-HGA16 TAAR1, Fluo-8 calcium fluorescence, antagonist; inhibition, % at 3 µM; actives 1.5% (n = 360,000); AID 624466;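 active means inhibition above a per-plate cutoff, the mean inhibition of test compounds on that plate plus 3 SD, cut at about 49% in these data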
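Test system: CHO RD-HGA16 cells bearing hTAAR1 | Reagent: β-PEA, EC80 | Compound dosing: 3 µM, single point | Schedule: Dye loading 75 min at 37 °C, then 30 min room temperature | Signal: Calcium fluorescence with Fluo-8 | Evaluation: Percent inhibition of PEA-evoked calcium signal, max/basal emission ratio | Control set: DMSO-only wells and EC80 β-PEA-stimulated wells | Repeats: Singlicate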
OX1R antag-2 – antagonists of human orexin 1 receptor (OX1R); O43613; OX1R-expressing cells, FRET antagonist read-out; inhibition, % at 6.6 µM; actives 1.8% (n = 330,000); AID 485270; in the data active means inhibition mostly above about 38%, no sharp cut-off; inactive means mostly below about 40%
CHO parental Ca – counter-screen for OX1R antagonists: effect in parental CHO cells. actives 0.63% (n = 330,000). inhibition, % at 5.6 µM. parental CHO-K1, ATP-induced calcium, Fluo-8 fluorescence;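 active means inhibition above that plate's mean sample inhibition plus 3 SD, cut at about 26% in these data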
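Test system: parental CHO cells; detection: calcium-sensitive Fluo-8 fluorescence; evaluation: percent inhibition of calcium signal; also added: ATP as calcium-mobilizing challenge; repeats: one well per compound; control set: ATP-challenged DMSO wells low, unchallenged DMSO wells high; compound: single nominal dose of 5.6 µM per compound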
Each line names hits and unclear results; the compound was inactive in the other large screens. The list is not random: actives were taken first. Their share in the collection is about 4%.

C=CCN=C1NC(c2cccc(F)c2)C(C(=O)OC)=C(C)N1Cc1ccccc1C(F)(F)F (stereo not given)	none (no result: OX1R antag-1, OX1R antag-2, CHO parental Ca)
O=C(Nc1nnc(-c2ccc3c(c2)CCCC3)o1)c1c(F)cccc1F	none
COc1ccccc1N(C(C)=O)C1=C(Cl)C(=O)c2ccccc2C1=O	TAAR1 antagonist 57 (no result: OX1R antag-1, OX1R antag-2, CHO parental Ca)
O=C(Cn1cnc2sc(-c3ccccc3)cc2c1=O)NCCc1ccccc1	TAAR1 ag 39
CCOc1ccc2nc(NC(=O)CS(=O)(=O)c3ccccc3)sc2c1	none
COC(=O)[C@]12C[C@H](CC(=O)N3CCCC3)C(=O)N(CCC3=CCCCC3)C1=C[C@H](COCc1ccccc1)O[C@@H]2C	none (no result: OX1R antag-1, OX1R antag-2, CHO parental Ca)
O=C(COC(=O)c1ccc([N+](=O)[O-])o1)NC1CCCCC1	OX1R antag-2 24
CCc1nnc2n1N=C(c1ccc([N+](=O)[O-])cc1)CS2	OX1R antag-2 56
COCC1CCN(C(=O)c2ccc3oc(Cc4ccc(Cl)cc4)nc3c2)C1 (stereo not given)	none
O=C(COC(=O)c1cnccn1)c1ccc(Cl)c([N+](=O)[O-])c1	none
O=C(C[C@@H]1C/C=C/CC[C@@H](Cc2ccc(F)cc2)C(=O)O[C@H](c2ccccc2)CNC1=O)NCCO	none
C=CCc1cccc2cc(C(=O)N(C)C)c(=O)oc12	none
Cc1ccccc1Cn1cc(NC(=O)c2noc3c2CC(C(C)(C)C)CC3)cn1 (stereo not given)	TAAR1 ag 38.6, TAAR1 antagonist 62.8
O=C(NC1CCCCC1)c1ccc([N+](=O)[O-])o1	OX1R antag-2 39 (no result: TAAR1 ag, TAAR1 antagonist)
O=C(Nc1cccc(Cl)c1)Nc1ccc2nccnc2c1	TAAR1 ag 47.3, TAAR1 antagonist 58.2, OX1R antag-2 34.0
Cc1ccc(CNC(=O)c2cccc3c2C(=O)c2ccc(N4CCCCC4)cc2S3(=O)=O)cc1	TAAR1 ag 47, TAAR1 antagonist 71
CCOC(=O)C1=C(CN2CCN(CCC#N)CC2)NC(=O)NC1c1ccc2c(c1)OCO2 (stereo not given)	none
CCOC(=O)c1cc(-c2ccccc2)nn1CC1CC(c2ccc(OC)cc2)=NO1 (stereo not given)	none
O=S(=O)(c1cccs1)N1CCCc2ccccc21	CHO parental Ca 56.3
CC(C)OCCCNC(=O)CCC(=O)NNc1nc2ccccc2c2nc(-c3ccccc3)nn12	OX1R antag-2 66
COC(=O)C1=C(C)N(C)C(=NCC2CC2)NC1c1ccc(Cl)cc1 (stereo not given)	none (no result: OX1R antag-1, OX1R antag-2, CHO parental Ca)
COc1ccc(N2CCN(C(=O)C3CCN(S(=O)(=O)c4ccc5c(c4)CC(C)N5C(=O)C4CC4)CC3)CC2)cc1 (stereo not given)	none (no result: OX1R antag-1, OX1R antag-2, CHO parental Ca)
O=[N+]([O-])c1nn(-c2ccccc2)n(O)c1=NC1CCN(Cc2ccccc2)CC1	OX1R antag-2 46
CN(C)S(=O)(=O)c1cc(NC(=O)CNCc2ccccc2)ccc1Cl	none
COc1ccc(NC(C)=O)cc1CNC(=O)COc1c(C)c(C)cc(C)c1C	none
N#Cc1c(-c2ccc(Cl)cc2)cc(-c2ccccc2)nc1SCC(=O)O	none
O=C(COc1cc(Cl)c(Cl)cc1Cl)N1CCN(c2ccccn2)CC1	none
CN(C(=O)c1ccc(NC(=O)Cc2cccc(NC(=O)C3CCN(C(=O)CCc4ccccc4)CC3)c2)cc1)C1CC1	none (no result: OX1R antag-1, OX1R antag-2, CHO parental Ca)
Cc1ccc2nc(SCC(=O)Nc3ccc(C(N)=O)cc3)[nH]c2c1	none
O=S(=O)(NCc1ccccc1)c1cc(Br)ccc1Br	none (no result: OX1R antag-1, OX1R antag-2, CHO parental Ca)
N#C/C(=C/c1ccc(-c2ccc(S(N)(=O)=O)cc2)o1)C(=O)Nc1ccccc1	none
Cc1ccc(NC(=O)c2ccc(CSc3nnc(-c4ccncc4)n3C)cc2)cc1	none
CN(C)C(CNC(=O)c1ccc(NC(=O)c2cccs2)cc1)c1ccccc1 (stereo not given)	none
O=C(c1ccc2c3c(cccc13)C(=O)N(O)C2=O)N1CCCCC1	OX1R antag-2 71.8
COc1ccc(-c2c(-c3cc(OC)cc(OC)c3)n(C)c3ccc(-c4cc(F)cc(OC)c4)cc23)cc1	none
COc1ccc(Cn2nc(C)cc2C)cc1OC	CHO parental Ca 99
O=C(CNc1ccccc1)N/N=C/c1ccc([N+](=O)[O-])o1	OX1R antag-2 51.1
CCOC(=O)C1=CCN(S(=O)(=O)c2ccc(Br)cc2)C1c1ccc(F)cc1 (stereo not given)	none (no result: OX1R antag-1, OX1R antag-2, CHO parental Ca)
CC(C)=CCC12Oc3cc(O)ccc3C1(O)Oc1cc3c(c(O)c1C2=O)C=CC(C)(C)O3 (stereo not given)	CHO parental Ca 44 (no result: TAAR1 ag, TAAR1 antagonist)
CCNC(=O)C1(C)CCCCN1Cc1ccc(C#N)cc1 (stereo not given)	none (no result: OX1R antag-1, OX1R antag-2, CHO parental Ca)
COc1ccc(CN(C)S(=O)(=O)c2nnc(NC(=O)c3ccccc3OC)s2)cc1OC	OX1R antag-2 48.9
COCCNC(=O)CCC(=O)NNc1nc2ccccc2c2nc(-c3ccccc3)nn12	OX1R antag-2 72
COc1cc(OC)c2cc(C(=O)N/N=C/c3ccccc3O)[nH]c2c1	OX1R antag-2 62
CCC(=O)N(C1=C(NC(C)C)C(=O)c2ccccc2C1=O)C(C)C	none
O=C(Nc1ncc(Cc2ccc(SC(F)F)cc2)s1)c1ccc(OC(F)F)cc1	TAAR1 ag 46, OX1R antag-1 61
Cc1nc2c3c(sc2c(=O)[nH]1)NC(=O)CC3c1ccccc1Cl (stereo not given)	none
Cc1ccsc1/C=N/NC(=O)c1nnn(-c2nonc2N)c1CN(C)c1ccccc1	TAAR1 antagonist 49, OX1R antag-2 50
O=C(N/N=C/c1cccc(Oc2ccccc2)c1)c1cccc(Br)c1	TAAR1 antagonist 57.5
C[C@H](CO)N1C[C@H](C)[C@@H](CN(C)CC2CCOCC2)Oc2cc(C#Cc3ccccc3F)ccc2S1(=O)=O	none (no result: OX1R antag-1, OX1R antag-2, CHO parental Ca)
N#C/C(=C\c1ccc(Sc2nc3ccccc3[nH]2)o1)c1ccccc1	OX1R antag-1 56, OX1R antag-2 74
O=C(NCC1CCCN1S(=O)(=O)c1cccs1)c1cccc([N+](=O)[O-])c1 (stereo not given)	OX1R antag-2 55.2
OC(c1ccccc1)(c1ccccc1)C1CCN(CCCOc2ccncc2)CC1	none (no result: OX1R antag-1, OX1R antag-2, CHO parental Ca)
Cn1c(=O)n(CC(=O)NCC2CCCO2)c(=O)c2c3c(sc21)COC(C)(C)C3 (stereo not given)	none
O=C(N[C@@H](Cc1cccnc1)C(=O)N1CCC[C@H]1C(=O)NCCc1ccccc1Cl)c1ccco1	none (no result: OX1R antag-1, OX1R antag-2, CHO parental Ca)
O=C1C(=O)c2c(C(=O)c3ccccc3)coc2-c2ccccc21	OX1R antag-2 53
O=C(Nc1nncs1)Oc1ccccc1	none
CCN(Cc1ccccc1)C(=O)COC(=O)c1cnc(C)cn1	none
Cc1c(C#N)c(O)[nH]c(=O)c1N=Nc1ccc(S(N)(=O)=O)cc1	OX1R antag-2 41
Cc1ccc(NC(=O)c2ccc(Cl)c(S(=O)(=O)N3CCc4ccccc43)c2)nc1	none (no result: OX1R antag-1, OX1R antag-2, CHO parental Ca)
COc1ccc(NC(=O)NN2CCN(C)CC2)cc1OC	none
COc1ccc(N(CC(=O)NCCSCc2ccccc2C)S(=O)(=O)c2ccccc2)cc1	TAAR1 antagonist 52
Cc1noc(/C=C/c2ccccn2)c1[N+](=O)[O-]	OX1R antag-2 62.5
COC(=O)C1=C(C)N(Cc2ccccc2C(F)(F)F)C(=NCc2ccc(C(F)(F)F)cc2)NC1c1cccc(Cl)c1 (stereo not given)	none (no result: OX1R antag-1, OX1R antag-2, CHO parental Ca)
COc1ccc(-c2csc(NCCc3nc4cc(Cl)c(Cl)cc4n3CCCO)n2)cc1	TAAR1 antagonist 55
CCOc1ccccc1NC(=O)C1CCCCN1S(=O)(=O)c1ccccc1 (stereo not given)	OX1R antag-2 53
O=c1c2ccc([N+](=O)[O-])cc2ncn1CCOc1ccc(Cl)cc1	TAAR1 antagonist 64
